Data from paper PMC7511286 (European Journal of Drug Metabolism and Pharmacokinetics, 2020).
“Also recorded” adds a separate entry of the source.

Tests used:
Assay type in all cases: in vivo, human
[1] = MAD study: safety and tolerability; settings: for TEAE Hemoglobinuria: subjects having the event: based solely on a positive dip stick test
Outline: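 Healthy males aged 18–55 took oral tablets. Treatment-emergent AEs were recorded by clinical evaluation. Vital signs (blood pressure, pulse), 12-lead and Holter ECG, physical examination, and urine and plasma laboratory tests were also assessed. AEs of special interest were hematuria and retroperitoneal colicky pain with suspected or confirmed nephrolithiasis. Subjects were hospitalized around dosing.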

[2] = Preliminary two-compartment population pharmacokinetic model on SAD and MAD data
Outline: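 A two-compartment model with first-order absorption, inter-compartmental transfer and elimination was fitted to plasma concentrations. Data were fasted single-dose and multiple-dose only; fed and pre-dosing data were excluded and MAD outliers kept. Parameters were ka, V1/F, V2/F, CL/F and Q/F, with k10, k12 and k21 derived from clearance/volume. Values below LLOQ (0.1 μg/ml) were left-censored. No covariate testing.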

[3] = SAD study: single ascending oral dose pharmacokinetics; settings: for CL/F: geometric mean (geometric %CV)
Outline: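 Healthy males (n = 6 per group) took oral tablets either fasted (10 h overnight fast, continued 4 h) or 30 min after starting a standardized breakfast. Periods were separated by at least 14 days of washout. Plasma was sampled pre-dose to 168 h; urine was collected 24 h pre-dose and 24 h post-dose. LC-MS/MS used ESI−, LLOQ 0.1 μg/ml. CL/F = dose/AUC0–∞; Vz/F = CL/F/λz; values are geometric means.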

[4] = base model, inter-individual variability
[5] = single oral 10 mg, fed vs fasted

COc1cccc(-c2ccc(NC(=O)C3=C(C(=O)O)CCC3)c(F)c2)c1 [IMU-838, vidofludimus calcium]
TEAEs Total: number of events ([1]; 40 mg, n = 12): 12
TEAEs Total: subjects having the event ([1]; 40 mg, n = 12): 6 (50.0) N (%)
TEAE Hemoglobinuria: subjects having the event ([1]; 40 mg, n = 12): 2 (16.7) N (%)
number of drug-related TEAEs ([1]; 50 mg once daily): 16
TEAE Abdominal pain upper: number of events ([1]; 50 mg, n = 16): 2
TEAE Abdominal pain upper: subjects having the event ([1]; 50 mg, n = 16): 1 (6.3) N (%)
TEAE Dyspepsia: subjects having the event ([1]; 50 mg, n = 16): 1 (6.3) N (%)
TEAE Dysuria: subjects having the event ([1]; 50 mg, n = 16): 1 (6.3) N (%)
TEAE Epistaxis: subjects having the event ([1]; 50 mg, n = 16): 1 (6.3) N (%)
TEAE Flank pain: number of events ([1]; 50 mg, n = 16): 1
TEAE Flank pain: subjects having the event ([1]; 50 mg, n = 16): 1 (6.3) N (%)
TEAE Headache: subjects having the event ([1]; 50 mg, n = 16): 3 (18.8) N (%)
TEAE Hematuria: subjects having the event ([1]; 50 mg, n = 16): 1 (6.3) N (%)
TEAE Lipase increased: number of events ([1]; 50 mg, n = 16): 1
TEAE Lipase increased: subjects having the event ([1]; 50 mg, n = 16): 1 (6.3) N (%)
TEAE Nasopharyngitis: subjects having the event ([1]; 50 mg, n = 16): 4 (25.0) N (%)
TEAE Tenderness: subjects having the event ([1]; 50 mg, n = 16): 1 (6.3) N (%)
TEAEs Gastrointestinal disorders Total: number of events ([1]; 50 mg, n = 16): 3
TEAEs Gastrointestinal disorders Total: subjects having the event ([1]; 50 mg, n = 16): 2 (12.5) N (%)
TEAEs General disorders and administration site conditions Total: number of events ([1]; 50 mg, n = 16): 1
TEAEs General disorders and administration site conditions Total: subjects having the event ([1]; 50 mg, n = 16): 1 (6.3) N (%)
TEAEs Infections and infestations Total: number of events ([1]; 50 mg, n = 16): 4
TEAEs Infections and infestations Total: subjects having the event ([1]; 50 mg, n = 16): 4 (25.0) N (%)
TEAEs Investigations Total: number of events ([1]; 50 mg, n = 16): 1
TEAEs Investigations Total: subjects having the event ([1]; 50 mg, n = 16): 1 (6.3) N (%)
TEAEs Musculoskeletal and connective tissue disorders Total: number of events ([1]; 50 mg, n = 16): 1
TEAEs Musculoskeletal and connective tissue disorders Total: subjects having the event ([1]; 50 mg, n = 16): 1 (6.3) N (%)
TEAEs Nervous system disorders Total: number of events ([1]; 50 mg, n = 16): 3
TEAEs Nervous system disorders Total: subjects having the event ([1]; 50 mg, n = 16): 3 (18.8) N (%)
TEAEs Renal and urinary disorders Total: number of events ([1]; 50 mg, n = 16): 8
TEAEs Renal and urinary disorders Total: subjects having the event ([1]; 50 mg, n = 16): 6 (37.5) N (%)
TEAEs Respiratory, thoracic and mediastinal disorders Total: number of events ([1]; 50 mg, n = 16): 1
TEAEs Total: number of events ([1]; 50 mg, n = 16): 22
TEAEs Total: subjects having the event ([1]; 50 mg, n = 16): 10 (62.5) N (%)
TEAE Hemoglobinuria: subjects having the event ([1]; 50 mg, n = 16): 5 (31.3) N (%)
tolerability ([1]; 30–50 mg once daily over 14 consecutive days): well tolerated
deaths or serious AEs ([1]; single and multiple doses (SAD and MAD)): no deaths or serious AEs
overall number of drug-related TEAEs ([1]; whole MAD study, 52 subjects including placebo): 53
overall number of TEAEs ([1]; whole MAD study, 52 subjects including placebo, mild or moderate intensity): 79
Correlation coefficient IIV CL/F and IIV V1/F ([2]; base model): 0.387
Exponential residual error ([2]; base model): 41.6 %CV
V1/F (volume in central compartment), population estimate ([2]; base model): 2.98 L
V2/F (volume in peripheral compartment), population estimate ([2]; base model): 6.31 L
ka (absorption rate), population estimate ([2]; base model): 0.15 h⁻¹
CL/F (apparent total clearance), population estimate ([2]; base model, fasted SAD and MAD data without pre-dosing): 4.47 mL/min
k12 (inter-compartmental rate constant) ([2]; base model, derived, Eq. 2): 0.124 h⁻¹
k21 (inter-compartmental rate constant) ([2]; base model, derived, Eq. 3): 0.0584 h⁻¹
IIV on CL/F [2, 4]: 20.8 %CV
IIV on V1/F [2, 4]: 49.4 %CV
half-life ([2]; human, plasma, oral): 2.76 h
half-life ([2]; male, human, plasma, oral): 33.1 h
k el ([2]; male, human, plasma, oral): 2.5e-05 s⁻¹
accumulation ratio regarding exposure expected following multiple daily dosing ([3]; based on single-dose pharmacokinetics): ~2
urine samples with concentration below the LLOQ ([3]; single oral 10 mg): all samples
effect of food on pharmacokinetics ([3]; single oral 10 mg, fasted vs fed): Food did not impact the pharmacokinetics; also recorded: no detrimental effect of food intake
CL/F ([3]; single oral 10 mg, fasted, n = 6): 4.064 (15.9) ml/min
blood exposure higher after fed administration compared with fasted [3, 5]: about 32%
geometric mean Cmax higher after fed compared with fasted [3, 5]: about 23%
CL/F ([3]; single oral 10 mg, fed, n = 6): 3.090 (25.5) ml/min
urine samples with concentration below the LLOQ ([3]; single oral 20 mg): four of six samples
CL/F ([3]; single oral 20 mg, fasted, n = 6): 4.218 (17.2) ml/min
CL/F ([3]; single oral 30 mg, fasted, n = 6): 3.633 (29.3) ml/min
CL/F ([3]; single oral 40 mg, fasted, n = 5): 3.480 (21) ml/min
dose dependence of plasma pharmacokinetics ([3]; single oral 10 to 40 mg, fasted): dose-linear
fraction of administered dose excreted in urine during single 24 h period ([3]; single oral 30 and 40 mg): more than 1%
